# ChEMBL document CHEMBL1142652, “5-(2-aminoethyl)dibenzo[c,h][1,6]naphthyridin-6-ones: variation of n-alkyl substituents modulates sensitivity to efflux transporters associated with multidrug resistance” (J Med Chem, 2005)
# pIC50: −log10 of the molar value.
# Tests used:
# RPMI 8402 [1] = experiment: Inhibitory concentration against lymphoblast RPMI 8402 cell line was determined; format: functional, cell-based; details: Homo sapiens
# In short: (§1)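 MTT microtiter tetrazolium assay. Cells exposed continuously for 4 days to varying drug concentrations, MTT read at the end of day 4. An untreated control ran in each assay. IC50 taken; each assay done at least twice in six replicate wells. Sources: RPMI 8402 human lymphoblasts and CPT-resistant CPT-K5; P388 mouse leukemia and CPT-resistant TOP1-deficient P388/CPT45; KB3-1 with KBV-1 (MDR1) and KBH5.0 (BCRP, selected stepwise against Hoechst 33342).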
# KB 3-1 [2] = experiment: Inhibitory concentration against KBH5.0 cells overexpress BCRP; format: functional, cell-based; details: Homo sapiens, KBH5.0 cell; in short: as §1
# [3] = biological target: T1, DNA topoisomerase 1 (Homo sapiens) (UniProt P11387); experiment: Relative topoisomerase I-mediated plasmid DNA cleavage compared to topotecan; format: functional
# T1 sequence (whole entry): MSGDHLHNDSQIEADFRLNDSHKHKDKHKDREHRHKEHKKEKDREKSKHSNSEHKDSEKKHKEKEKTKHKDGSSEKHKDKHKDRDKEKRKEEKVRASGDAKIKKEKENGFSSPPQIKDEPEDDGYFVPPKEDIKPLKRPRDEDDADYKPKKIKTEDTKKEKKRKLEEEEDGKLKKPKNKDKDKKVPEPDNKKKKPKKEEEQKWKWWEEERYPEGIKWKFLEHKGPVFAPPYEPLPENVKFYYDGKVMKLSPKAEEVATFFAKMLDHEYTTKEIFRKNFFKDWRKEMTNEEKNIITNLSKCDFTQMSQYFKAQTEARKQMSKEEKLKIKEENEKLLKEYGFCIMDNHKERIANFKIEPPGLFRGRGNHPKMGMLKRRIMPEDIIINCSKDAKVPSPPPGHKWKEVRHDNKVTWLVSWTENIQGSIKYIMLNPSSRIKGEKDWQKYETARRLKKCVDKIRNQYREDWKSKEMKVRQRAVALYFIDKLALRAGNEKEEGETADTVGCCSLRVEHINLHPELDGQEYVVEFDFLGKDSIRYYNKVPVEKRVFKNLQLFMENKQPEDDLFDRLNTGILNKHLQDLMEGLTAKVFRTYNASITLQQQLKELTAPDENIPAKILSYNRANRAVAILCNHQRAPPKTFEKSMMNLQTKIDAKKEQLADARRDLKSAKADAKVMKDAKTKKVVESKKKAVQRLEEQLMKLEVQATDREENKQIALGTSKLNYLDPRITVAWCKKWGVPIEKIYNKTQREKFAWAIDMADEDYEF
# In short: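 Recombinant human topoisomerase I (T7-expressed in E. coli as a fusion protein). End-labeled plasmid YepG, CsCl-purified, incubated with drug and enzyme 30 min at 37 °C. Gel autoradiograms, typically 24 h exposure. Value is REC: concentration relative to topotecan (set at 1.0) that gives the same cleavage.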
# KB 3-1 [4] = experiment: Inhibitory concentration against KB3-1 cell line was determined; format: functional, cell-based; details: Homo sapiens; in short: as §1
# [5] = Inhibitory concentration against camptothecin-resistant variant of P388 cell line was determined; format: functional, cell-based, Mus musculus; in short: as §1
# RPMI 8402 [6] = experiment: Cytotoxicity against camptothecin-resistant RPMI 8402; format: functional, cell-based; details: Homo sapiens; in short: as §1
# [7] = Inhibitory concentration against KB/V-1 cells overexpress MDR1; format: functional, cell-based; details: Homo sapiens; in short: as §1
# P388 = experiment: Inhibitory concentration against P388 cell line in mouse leukemia was determine; format: functional, cell-based; in short: as §1
Structure (SMILES),pIC50 (RPMI 8402 [1]),pIC50 (KB 3-1 [2]),Activity [3],pIC50 (KB 3-1 [4]),pIC50 [5],pIC50 (RPMI 8402 [6]),pIC50 [7],pIC50 (P388)
COc1cc2c(=O)n(CCN3CCN(Cc4ccccc4)CC3)c3c4cc5c(cc4ncc3c2cc1OC)OCO5,6.40,6.12,1000,6.30,6.70,6.15,6.15,6.60
COc1cc2c(=O)n(CCNCc3ccccc3)c3c4cc5c(cc4ncc3c2cc1OC)OCO5,7.80,8.00,0.5,8.22,6.74,6.55,7.46,7.80
COc1cc2c(=O)n(CCN)c3c4cc5c(cc4ncc3c2cc1OC)OCO5,8.40,7.92,0.02,8.30,7.57,6.60,7.82,8.52
CC[C@@]1(O)C(=O)OCc2c1cc1n(c2=O)Cc2cc3c(CN(C)C)c(O)ccc3nc2-1 [TOPOTECAN],7.68,6.36,–,–,< 5.00,< 5.00,–,–
COc1cc2c(=O)n(CCNC(C)(C)C)c3c4cc5c(cc4ncc3c2cc1OC)OCO5,8.70,8.22,0.1,8.52,7.43,6.66,7.80,8.70
COc1cc2c(=O)n(CCN(Cc3ccccc3)C(C)C)c3c4cc5c(cc4ncc3c2cc1OC)OCO5,6.52,6.30,7.4,6.10,6.19,5.23,5.40,6.64
CCN(CC)CCn1c(=O)c2cc(OC)c(OC)cc2c2cnc3cc4c(cc3c21)OCO4,8.22,8.30,1.4,8.40,6.82,6.07,7.82,8.40
COc1cc2c(=O)n(CCN(Cc3ccccc3)Cc3ccccc3)c3c4cc5c(cc4ncc3c2cc1OC)OCO5,6.42,6.52,15,6.52,6.30,5.71,6.44,6.60
COc1cc2c(=O)n(CCN3CCCCC3)c3c4cc5c(cc4ncc3c2cc1OC)OCO5,8.15,8.05,0.6,8.40,7.30,6.40,7.89,8.22
CNCCn1c(=O)c2cc(OC)c(OC)cc2c2cnc3cc4c(cc3c21)OCO4 [GENZ-644282],9.52,9.30,0.1 µM,9.40,7.15,6.60,7.66,9.52
COc1cc2c(=O)n(CCN(C)C(C)C)c3c4cc5c(cc4ncc3c2cc1OC)OCO5,8.10,8.40,0.03,8.52,7.15,6.20,8.52,8.22
COc1cc2c(=O)n(CCN(C)C)c3c4cc5c(cc4ncc3c2cc1OC)OCO5,–,8.22,0.3,–,6.64,–,–,–
CCNCCn1c(=O)c2cc(OC)c(OC)cc2c2cnc3cc4c(cc3c21)OCO4,8.70,8.30,0.1,9.00,7.52,6.77,7.80,9.15
CCN(CCn1c(=O)c2cc(OC)c(OC)cc2c2cnc3cc4c(cc3c21)OCO4)Cc1ccccc1,7.11,6.48,12.3,6.74,6.44,5.12,6.40,7.30
COc1cc2c(=O)n(CCN3CCNCC3)c3c4cc5c(cc4ncc3c2cc1OC)OCO5,7.05,6.28,4.3,7.00,6.52,5.57,5.72,7.22
CCN(CCn1c(=O)c2cc(OC)c(OC)cc2c2cnc3cc4c(cc3c21)OCO4)C(C)C,8.30,8.10,0.17,8.52,6.92,6.51,7.68,8.40
COc1cc2c(=O)n(CCN3CCC(C)CC3)c3c4cc5c(cc4ncc3c2cc1OC)OCO5,7.52,7.40,> 100,7.52,6.72,6.35,7.30,7.85
COc1cc2c(=O)n(CCNC(C)C)c3c4cc5c(cc4ncc3c2cc1OC)OCO5,8.52,8.22,0.3,8.30,7.52,6.74,8.30,9.00
COc1cc2c(=O)n(CCN(Cc3ccccc3)C(C)(C)C)c3c4cc5c(cc4ncc3c2cc1OC)OCO5,6.07,6.30,> 1000,6.72,5.73,5.24,5.60,6.70
COc1cc2c(=O)n(CCN(C)Cc3ccccc3)c3c4cc5c(cc4ncc3c2cc1OC)OCO5,7.28,6.82,15.8,7.30,6.35,5.70,6.52,7.42
COc1cc2c(=O)n(CCN3CCN(C)CC3)c3c4cc5c(cc4ncc3c2cc1OC)OCO5,6.52,6.40,1000,6.30,6.19,5.23,5.60,6.64
COc1cc2c(=O)n(CCN3CCCC3)c3c4cc5c(cc4ncc3c2cc1OC)OCO5,8.52,8.40,0.3,8.52,7.22,6.41,8.10,8.22
